Dynein transport: dynein cargo transport inhibition; 3617.4 mouse cells, GR-EGFP nuclear translocation imaging; test concentration mostly 20 µM; stimulated with dexamethasone, 1 µM; stronger effect = lower value; z-score, hits read low; hit rate 0.47% among 220,000;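 active means plate z-score of nuclear minus cytoplasmic receptor signal below a set negative limit, without overly bright fluorescence or cell loss, cut at about -3.5 in these data, passing the limit was not always enough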;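 further: z-score of nuclear minus cytoplasmic ring GR-EGFP intensity difference per well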
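Buffer or medium: tet-free medium with charcoal-stripped serum / Also added: dexamethasone agonist, 1.0 µM final, for 30 min / Timing: induction 48 h, compound 1 h, agonist 30 min / Measured by: high-content fluorescence imaging after fixation / Read-out: nuclear-to-cytoplasmic GR-EGFP distribution per well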
RAM network inh: blocks the yeast RAM network | S. cerevisiae dse1pr::URA3 reporter, 5-FOA growth OD615, 2 d; analog-sensitive cbk1-as2 kinase mutant strain | inhibition, % at 50 µM | hit rate 1.8% among 190,000;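 active means inhibition above a set limit, 3 SD over mean compound inhibition, cut at about 8.4% in these data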;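 further: inhibition rescues growth on 5-FOA so higher OD means more RAM inhibition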
NCF1 inh: blocks human p47phox regulatory protein of NADPH oxidases; inhibition, % at 24.7 µM; p47phox/p22phox peptide binding, fluorescence polarization, 2 h; hit rate 0.53% among 220,000;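 active means inhibition above about 30%, limit read from the data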
Target sequence (P14598 whole entry, looked up): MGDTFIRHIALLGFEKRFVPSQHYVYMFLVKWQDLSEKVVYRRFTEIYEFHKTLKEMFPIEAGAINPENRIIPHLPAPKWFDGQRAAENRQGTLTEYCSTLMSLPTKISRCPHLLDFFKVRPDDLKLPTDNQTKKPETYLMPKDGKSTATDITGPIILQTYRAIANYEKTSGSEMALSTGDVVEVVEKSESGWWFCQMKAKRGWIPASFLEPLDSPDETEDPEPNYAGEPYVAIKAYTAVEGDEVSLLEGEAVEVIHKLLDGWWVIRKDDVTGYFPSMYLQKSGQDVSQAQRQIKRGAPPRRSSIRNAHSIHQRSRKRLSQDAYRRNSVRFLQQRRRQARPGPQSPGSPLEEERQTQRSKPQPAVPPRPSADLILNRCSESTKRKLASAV
p-CIP stab down: compounds decreasing mouse p/CIP protein stability; Q05BA5; F442A p/CIP-EGFP cells, EGFP fluorescence, 16 h; decrease of EGFP signal, % at 10 µM; hit rate 0.01% among 290,000; AID 1984;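 active means EGFP signal decrease of at least 30% at 10 µM or well 3 SD below plate mean, unless failing retest; inactive means the rest, including hits failing retest or dose response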
Numbers stand for hits; – = inactive; · = no result shown; ! = repeats disagree. Shown are actives, neighbours in structure and some others; about 1.9% of the full set was active somewhere.

SMILES	Dynein transport	RAM network inh	NCF1 inh	p-CIP stab down
COc1ccc(N=c2ssnc2Cl)cc1	-3.85	–	–	–
O=C(CSc1nnc(-c2ccc(O)cc2)o1)NNC(=O)c1ccncc1	·	·	·	–
CN1CCc2nc(SCC(=O)Nc3ccc(F)cc3)c(C#N)cc2C1	–	–	37	–
Oc1ccc(N2CCN(C(=S)NCCc3ccccc3)CC2)cc1	–	–	95	–
COc1cccc(Oc2cnc(N)nc2-c2ccc(OC)cc2O)c1	–	10.4	–	–
CC1(CCC(=O)N2CCCC(N3CCN(c4cccc(C(F)(F)F)c4)CC3)C2)CC1 (stereo not drawn)	·	·	·	–
CC(C)N(Cc1nc(-c2ccccc2)no1)C(=O)CN(C)S(=O)(=O)c1ccccc1	–	8.7	–	–
C=CCn1c(COc2ccccc2)nnc1SCC(=O)Nc1ccc2c(c1)OCCO2	–	–	–	–
CCN1CCN(CCNC(=O)c2ccc3c(c2)N(Cc2ccc(F)cc2)C(=O)/C(=C/c2ccccc2)S3)CC1	–	–	62	–
Cc1ccc(NC(=O)c2ccc(CSc3ccccn3)cc2)cc1	–	8.4	–	–
Cc1cc2nc(-c3ccc(SCC(=O)Nc4ccc(S(=O)(=O)NC5CC5)cc4)nc3)[nH]c2cc1C	–	9.3	–	–
O=[N+]([O-])c1ccc(C23CC4CC(CC(O)(C4)C2)C3)cc1	·	·	·	–
COc1ccc(-n2nc(C(=O)NCC(=O)NCCCN3CCOCC3)c3ccccc3c2=O)cc1	·	·	·	–
CCN(CC)CCN(C(=O)Cn1nnc(-c2ccc(C)o2)n1)C(C(=O)NC1CCCC1)c1ccc(F)cc1 (stereo not drawn)	·	·	·	–
COc1cc(NC(c2ccccc2)c2ccccc2)cc(OC)c1OC	–	8.4	–	–
COc1cc(CC(=O)Nc2nc(C)cs2)cc(OC)c1OC	–	–	–	–
COc1ccc(-c2nc(C)ncc2N=Nc2ccccc2)cc1	–	–	–	–
CC1=CC(=C2C(=O)c3ccccc3C2=O)C=C(C)O1	–	–	69	–
CC(C)n1c(=O)[nH][nH]c1=S	–	·	43	–
O=C(COC(=O)c1ccccc1Br)NCc1ccccc1	–	–	–	–
Cc1cc(C(C)(C)C)cc(C)c1Cn1c2[n+](c3ccc(C(F)(F)F)cc31)CCCCC2	–	–	–	–
O=C(NC1CCCCC1)C(c1ccc(F)cc1)N(CCc1ccccc1)C(=O)CN1C(=O)c2ccccc2S1(=O)=O (stereo not drawn)	–	–	31	–
CNC(=S)NNS(=O)(=O)c1ccc(OC)cc1OC	–	–	–	–
COC(=O)C1=C(O)C(C(=O)OC)C(c2ccc(C)cc2)C(C#N)(C#N)C1c1ccc(C)cc1 (stereo not drawn)	–	8.5	–	–
CCc1ccc(N(CC(=O)NC2CCCC2)S(=O)(=O)c2c(C)noc2C)cc1	–	9.0	–	–
SMILES	Dynein transport	RAM network inh	NCF1 inh	p-CIP stab down
COc1ccccc1-n1cnc2c(c1=O)c1nc3ccccc3nc1n2-c1ccc(C)c(C)c1	–	–	35	–
COC(=O)c1ccc(Sc2ccc(C)cc2)c(N)c1	–	–	–	–
CCOc1cc(/C=N/NC(=O)c2ccc(-c3csc(Nc4ccc(C)cc4)n3)cc2)ccc1OCC(=O)O	–	8.9	–	–
Cc1ccc(NS(=O)(=O)Cc2ccccc2)cc1Cl	·	·	·	–
CN(C)CCCNS(=O)(=O)c1ccc(N2CCC(c3ccc(Cl)cc3)=N2)cc1	–	–	40.6	–
CCCSc1nc2c(c(=O)[nH]c(=O)n2C)n1Cc1ccccc1	·	·	·	–
CCOC(=O)N1CCN(S(=O)(=O)/C=C/c2ccccc2)CC1	–	–	–	–
CCc1cc(C(=O)OC)c(NC(=O)CSc2nccn2C)s1	·	·	·	–
C/C(=N\OCC(=O)Nn1c(=O)[nH]c2ccccc2c1=O)c1cccs1	–	–	174	–
COc1ccc(CNc2nc3c(c(=O)n(Cc4ccc(Br)cc4)c(=O)n3C)n2C)cc1	–	8.8	–	–
COC(=O)c1ccc(COc2ccc(C)cc2[N+](=O)[O-])o1	–	·	–	–
Cc1ccc(S(=O)(=O)N2CCC(=O)N(C(COCc3cccc(C(F)(F)F)c3)Cc3ccccc3)CC2)cc1 (stereo not drawn)	–	9.8	–	–
Cc1cncn1CCc1nc2c3ccccc3nc(SCC(=O)Nc3cccc(Cl)c3)n2n1	–	–	50	–
COc1ccc(C(C)(C)NC(=O)C2CCC(=O)N(C3CCCC3)C2)cc1OC (stereo not drawn)	·	·	·	–
Cc1ccc2c(c1)c1ccc3c(c1n2C)C(=O)C=CC3=O	-6.9	·	–	–
COc1ccc(/C=N/NC(=O)c2nc(-c3ccccc3)cc(-c3ccccc3)n2)cc1OC	–	10.2	–	–
O=C(NCC1CCCO1)C(c1cccs1)N(Cc1ccccc1)C(=O)c1ccc(-c2ccccc2)[nH]1 (stereo not drawn)	–	10	–	–
COC(=O)c1ccc(COc2ccc3c(C)c(C)c(=O)oc3c2C)o1	–	–	72	–
CCCn1c(C(O)c2cccc(OC)c2)nc2ccccc21 (stereo not drawn)	·	·	·	–
Cc1cc2oc(C(=O)N(Cc3ccc(N(C)C)cc3)CC3CCCO3)c(C)c2cc1C (stereo not drawn)	·	·	·	–
CCC(=O)NC1=C(NC(C)c2ccccc2)C(=O)c2ccccc2C1=O (stereo not drawn)	–	–	–	–
COc1ccc(-c2nc(N)ncc2Oc2ccccc2Br)c(O)c1	–	–	–	–
Cc1c(Cl)cccc1NC(=O)CSc1nncn1-c1ccccn1	·	·	·	–
Cc1cc(S(=O)(=O)N2CCN(c3ccccc3F)CC2)ccc1-n1cnnn1	·	·	·	–
CCOC(=O)Cn1c(=O)c(-c2ccccc2NC)nc2ccccc21	–	–	39	–
SMILES	Dynein transport	RAM network inh	NCF1 inh	p-CIP stab down
COc1cc(OC)c(C2CC(=O)N3CN(c4ccccc4C)CSC3=C2C#N)cc1OC (stereo not drawn)	–	–	47.3	–
COc1ccc(NC(=O)CCN2CCN(c3ccccc3F)CC2)c(OC)c1	·	·	·	–
CC(=O)c1ccc(N=Cc2c(O)n(-c3cc(Cl)ccc3N3CCOCC3)c(=O)c3ccccc23)cc1	–	8.6	–	–
Cc1ccc(-n2ncc3c2CCCC3NC(=O)CCCN2CCCC2=O)cc1C (stereo not drawn)	·	·	·	–
CN1C(=O)N(C)C2(c3ccccc3)N(C)C(=O)NC12c1ccccc1 (stereo not drawn)	–	–	49	–
COc1ccccc1OCc1nnc(SCC(=O)c2cc(Cl)ccc2OC)o1	–	9.5	–	–
Cc1ccc(OC(C)C(=O)Nc2ccc(S(=O)(=O)Nc3cc(C)on3)cc2)cc1 (stereo not drawn)	–	–	–	–
CC(=O)N1c2ccc(S(=O)(=O)NCC3CCC(C(=O)Nc4cc(C)ccn4)CC3)cc2CC1C (stereo not drawn)	·	·	·	–
COc1cccc(CNC(=O)C(=O)NCC2OCCCN2S(=O)(=O)c2cc(C)ccc2C)c1 (stereo not drawn)	·	·	·	–
COc1cc(S(=O)(=O)N(Cc2ccc(C)cc2)Cc2ccco2)ccc1-n1cnnn1	–	9.0	–	–
CCCSc1nc2c(c(=O)[nH]c(=O)n2C)n1Cc1ccc(C)cc1	–	–	33	–
CC(=O)CCC(=O)N1CCC(n2nccc2NC(=O)c2ccccc2C)CC1	·	·	·	–
COc1ccccc1/C=C(/C(=O)OCC(=O)N(C)Cc1ccccc1)c1ccccc1	–	10.2	–	–
CS(=O)(=O)c1ccc(C(=O)NC2CCCc3ccccc32)cc1 (stereo not drawn)	–	–	–	–

Screening results deposited in PubChem BioAssay by several laboratories.
